Assay outcomes deposited in PubChem BioAssay by Sanford-Burnham Center for Chemical Genomics.
A selection: hits, their analogues and other compounds. The true share with any hit is near 2.3%.
STEP block: STEP (human) phosphatase inhibition; P54829; recombinant STEP, OMFP fluorogenic substrate, fluorescence; inhibition, % at 20 µM; 0.25% of 360,000 active; AID 588621;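 active means inhibition at 20 µM, scaled per plate between control wells, above about 37%, limit read from the data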;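 further: 0% = DMSO with enzyme and substrate and 100% = substrate only without enzyme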
Target sequence (P54829 whole entry, looked up): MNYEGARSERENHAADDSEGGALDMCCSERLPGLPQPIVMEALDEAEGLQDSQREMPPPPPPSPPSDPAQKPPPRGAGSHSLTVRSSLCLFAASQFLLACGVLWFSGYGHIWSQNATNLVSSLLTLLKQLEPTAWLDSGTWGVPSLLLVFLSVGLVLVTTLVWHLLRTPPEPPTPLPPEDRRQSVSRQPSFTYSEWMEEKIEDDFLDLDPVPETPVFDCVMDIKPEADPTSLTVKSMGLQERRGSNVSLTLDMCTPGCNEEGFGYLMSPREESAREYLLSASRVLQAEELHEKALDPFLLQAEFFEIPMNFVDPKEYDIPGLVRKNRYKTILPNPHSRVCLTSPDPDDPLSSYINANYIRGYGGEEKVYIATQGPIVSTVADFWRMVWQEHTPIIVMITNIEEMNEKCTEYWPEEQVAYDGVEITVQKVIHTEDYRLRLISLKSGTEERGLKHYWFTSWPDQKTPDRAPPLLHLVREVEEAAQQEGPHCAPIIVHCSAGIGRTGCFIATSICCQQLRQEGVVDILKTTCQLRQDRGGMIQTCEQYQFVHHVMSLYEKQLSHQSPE
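System: isolated STEP enzyme; schedule: 20 min enzyme reaction at room temperature, protected from light; medium: Bis-Tris buffer pH 6.0, 2.5 mM DTT, 0.005% Tween 20; signal: fluorescence, 480/540 nm; dosing: single compound dose of 20 µM, 1% DMSO final; also added: OMFP substrate, 25 µM final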
DNMT1 inh: blocks human DNA methyltransferase DNMT1; P26358; 0.83% of 360,000 active; DNMT1 molecular beacon, Hinp1I cleavage, fluorescence; inhibition (reported as % activation of signal), % at 10 µM; in the data active means inhibition above about 50%
LMPTP inh: blocks human LMPTP phosphatase; 0.22% of 360,000 active; P24666; inhibition, % at 20 µM; recombinant LMPTP-A, OMFP fluorogenic substrate, fluorescence intensity; AID 651560;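 active means compounds that cut the enzyme signal by at least half of the control window in the single-dose screen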;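 further: plate controls were DMSO wells with enzyme plus substrate for no effect and substrate without enzyme for full effect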
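Test system: LMPTP-A phosphatase enzyme; input: 0.625 nM LMPTP-A final; reagent: OMFP substrate, 400 µM final; compound dosing: 20 µM single dose, 3% DMSO; incubation: 50 min dark incubation at room temperature; measured by: endpoint fluorescence intensity from OMFP dephosphorylation; measure: % inhibition relative to no-enzyme and uninhibited control wells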
Rpn11 inh: inhibitors of human proteasome Rpn11; human 26S proteasome, Ub4-pepOG fluorescence polarization; 20S core pre-blocked with epoxomicin; 0.59% of 360,000 active; inhibition, % at 20 µM; AID 588493;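 active means inhibition at 20 µM, scaled to each plate's controls, above about 33%, limit read from the data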
Scp-1 inhibitor: inhibitors of human Scp-1 phosphatase. Q9GZU7. Recombinant Scp1, phosphopeptide, malachite green phosphate absorbance. inhibition, % at 20 µM. 0.88% of 340,000 active. AID 493091;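 active means inhibition above about 50% at 20 µM, limit read from the data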;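 further: plate controls were DMSO wells with enzyme for no effect and wells lacking enzyme for full effect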
Target sequence (Q9GZU7 76-261 limits assumed): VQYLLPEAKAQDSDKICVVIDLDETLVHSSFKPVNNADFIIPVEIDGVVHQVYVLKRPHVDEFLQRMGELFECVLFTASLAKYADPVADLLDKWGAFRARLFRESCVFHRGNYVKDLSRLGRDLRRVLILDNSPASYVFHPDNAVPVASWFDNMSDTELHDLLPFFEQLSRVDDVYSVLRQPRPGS
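Incubation: 45 min enzyme reaction at room temperature / System: truncated SCP-1 phosphatase (76-261aa) / Reagent: Phospho 17-mer peptide substrate / Buffer or medium: Acidic Tris acetate buffer with magnesium and detergent / Signal: absorbance at 630 nm / Doses: one concentration, 20 µM, with 1.0% DMSO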
SUMO1-SIM PPI: alters human SUMO1 binding to SIM partners; P63165; SUMO1 binding to a labelled peptide, TR-FRET, 1 h; inhibition, % at 20 µM; 0.33% of 360,000 active; AID 602429; in the data active means inhibition above about 37%
Scp1 confirm: Scp-1 (human) inhibition, single-dose confirmed; recombinant SCP-1 catalytic domain, phosphate release, malachite green absorbance; shares compounds with Scp-1 inhibitor; inhibition, % at 20 µM; AID 540281; 61% of 2,500 active;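 further: plate controls were DMSO with enzyme for no effect and buffer wells lacking enzyme for full effect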
Scp-1 MG ctr: counter-screen for Scp-1 inhibitors: colorimetric interference | shares compounds with Scp-1 inhibitor | Colorimetric interference counterscreen, malachite green absorbance 630 nm | apparent inhibition (interference), % at 20 µM | 2,500 tested, under 10 active | AID 540313;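 further: compounds added after enzyme reaction finished so only phosphate colour detection is probed; plate controls were DMSO wells with completed Scp-1 reaction for no effect and substrate wells lacking enzyme for full effect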
Scp1 DSF: Scp-1 (human) binding by thermal shift | shares compounds with Scp-1 inhibitor | thermal shift relative to vanadate control, % at 40 µM | Recombinant SCP1, Sypro Orange thermal shift Tm | AID 540329 | 25% of 1,500 active;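 active means substances whose mean melting-temperature shift, as a percentage of the reference inhibitor's shift, reaches about 5.3%, limit read from the data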;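 further: 0% = Tm of DMSO wells and 100% = Tm with sodium orthovanadate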
An asterisk follows results filed as active; ! = repeats disagree.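 How the source made its calls, unless noted: active means inhibition of at least 30% at 20 µM; inactive means the rest.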

How did CCOC(=O)c1cnc(SCc2ccc(Cl)c(Cl)c2)nc1N1CC1 do in these assays?
STEP block: 0.2; DNMT1 inh: 2.8; LMPTP inh: 3.9; Rpn11 inh: 4.0; Scp-1 inhibitor: -2.7; SUMO1-SIM PPI: 5.3

How did CCc1sc(C(=O)N2CCC3(CC2)OCCO3)cc1Br do in these assays?
STEP block: -0.4; DNMT1 inh: 1.3; LMPTP inh: -1.3; Rpn11 inh: -8.8; Scp-1 inhibitor: 54.3*; SUMO1-SIM PPI: -1.6; Scp1 confirm: -6.8; Scp-1 MG ctr: -5.4

What do the screens show for `COc1cc2c(cc1OC)C13CCN4CC5=CCOC6CC(=O)N2C1C6C5C3C4` (configuration not stated) (tested in a mixture with another compound)?
STEP block: -1.6; DNMT1 inh: -2.6; LMPTP inh: 1.0; Rpn11 inh: -2.1; Scp-1 inhibitor: -9.5; SUMO1-SIM PPI: 0.8

Results for CCOC(=O)C1(c2ccccc2)CCN(CCC(=O)Nc2cccc(Br)c2)CC1 ?
STEP block: 1.5; DNMT1 inh: -2.3; LMPTP inh: 0.6; Rpn11 inh: -1.5; Scp-1 inhibitor: -2.8; SUMO1-SIM PPI: 3.3

How did O=C1NC(=S)NC(=O)C1=Cc1ccc(OCC(=O)N2CCCC2)cc1 do in these assays?
STEP block: 1.3; DNMT1 inh: 8.5; LMPTP inh: -0.1; Rpn11 inh: -1.8; Scp-1 inhibitor: 51.2*; SUMO1-SIM PPI: 11.4; Scp1 confirm: 51.3*; Scp-1 MG ctr: -10.4; Scp1 DSF: -13.2

Results for O=C1CC[C@@]2(O)[C@H]3Cc4ccc(O)c5c4[C@@]2(CCN3CC2CC2)[C@H]1O5 ?
STEP block: -2.7; DNMT1 inh: 3.9; LMPTP inh: -1.2; Rpn11 inh: -9.3; Scp-1 inhibitor: -6.2; SUMO1-SIM PPI: -3.0

How did O=C1CC=C2C3CC4N(CCC45c4ccccc4N1C25)CC3=CCO (configuration not stated) do in these assays?
STEP block: 2.1; DNMT1 inh: 3.3; LMPTP inh: -2.4; Rpn11 inh: 2.8; Scp-1 inhibitor: -2.8; SUMO1-SIM PPI: 0.5

Results for CC/C(CC(c1ccccc1)c1c(O)c2ccccc2oc1=O)=N\NC(N)=S (configuration not stated) ?
STEP block: 3.1; DNMT1 inh: 8.6; LMPTP inh: -0.1; Rpn11 inh: -33.8; Scp-1 inhibitor: 56.0*; SUMO1-SIM PPI: -0.7; Scp1 confirm: 45.6*; Scp-1 MG ctr: 0.6; Scp1 DSF: 2.1

Results for C[N+]1(C)C2CCC1CC(OC(=O)c1ccco1)C2 (configuration not stated) ?
STEP block: -2.7; DNMT1 inh: -0.3; LMPTP inh: -2.2; Rpn11 inh: 3.5; Scp-1 inhibitor: 18.8; SUMO1-SIM PPI: -0.5

What do the screens show for `COC(=O)[C@@H]1N=C(c2ccc(OC)cc2)O[C@]12C(=O)N(Cc1ccccc1)c1ccccc12`?
LMPTP inh: 2.4; SUMO1-SIM PPI: 3.8

How did O=C1NC(=O)C(=Cc2ccc(-c3ccc(Cl)cc3)o2)C(=O)N1 do in these assays?
STEP block: 6.7; DNMT1 inh: 25.0; LMPTP inh: -1.4; Rpn11 inh: 2.3; Scp-1 inhibitor: -0.2; SUMO1-SIM PPI: 3.4

What do the screens show for `O=C1CC=C2C3CC4N(CCC45c4cc(O)c(O)cc4N1C25)CC3=CCBr` (configuration not stated)?
STEP block: 83.9*; DNMT1 inh: 91.2*; LMPTP inh: 76.8*; Rpn11 inh: 22.3; Scp-1 inhibitor: 12.1; SUMO1-SIM PPI: 110.7*

How did C[N+]1(C)C2CCC1CC(OC(=O)c1c[nH]c3ccccc13)C2 (configuration not stated) do in these assays?
STEP block: 2.7; DNMT1 inh: 2.1; LMPTP inh: 0.6; Rpn11 inh: -2.0; Scp-1 inhibitor: 54.4*; SUMO1-SIM PPI: 2.3; Scp1 confirm: -6.2; Scp-1 MG ctr: -16.1

How did CCOc1cc(C=C2C(=O)NC(=O)NC2=O)ccc1OCC(=O)N1CCOCC1 do in these assays?
STEP block: -3.0; DNMT1 inh: -12.4; LMPTP inh: -0.8; Rpn11 inh: 0.2; Scp-1 inhibitor: -2.6; SUMO1-SIM PPI: -2.8

What do the screens show for `CC(C)N1C(=O)CC2(CC[N+](C)(CCOC(=O)C(O)(c3ccccc3)c3ccccc3)CC2)C1=O` (configuration not stated)?
STEP block: -2.1; DNMT1 inh: 1.8; LMPTP inh: -0.6; Rpn11 inh: 1.4; Scp-1 inhibitor: 69.9*; SUMO1-SIM PPI: 0.6; Scp1 confirm: 101.5*; Scp-1 MG ctr: -4.6; Scp1 DSF: -19.1

How did CCOC(C(=O)OCCC[N+](C)(CC)CC)(c1ccccc1)c1ccccc1 do in these assays?
STEP block: -1.2; DNMT1 inh: 1.6; LMPTP inh: -2.8; Rpn11 inh: -4.9; Scp-1 inhibitor: 3.1; SUMO1-SIM PPI: -5.7

Results for Cc1ccc(N2C(=O)NC(=O)/C(=C/c3ccc(-c4ccc(C(=O)O)c(Cl)c4)o3)C2=O)cc1 ?
STEP block: 4.3; DNMT1 inh: 40.7; LMPTP inh: 0.4; Rpn11 inh: 2.8; Scp-1 inhibitor: 58.4*; SUMO1-SIM PPI: 14.3; Scp1 confirm: 54.7*; Scp-1 MG ctr: -18.0; Scp1 DSF: -7.5

What do the screens show for `COc1ccc(Cc2c(O)[nH]c(=S)[nH]c2=O)cc1`?
STEP block: -5.3; DNMT1 inh: -0.5; LMPTP inh: -1.5; Rpn11 inh: 0.9; Scp-1 inhibitor: 53.1*; SUMO1-SIM PPI: 3.5; Scp1 confirm: -3.5; Scp-1 MG ctr: -0.5

How did C=CC[N+]1(C)CC[C@]23c4c5ccc(O)c4O[C@H]2C(=O)CC[C@@]3(O)[C@H]1C5 (some centres not stated) do in these assays?
STEP block: -3.7; DNMT1 inh: 3.7; LMPTP inh: -1.0; Rpn11 inh: -3.2; Scp-1 inhibitor: 97.5*; SUMO1-SIM PPI: 0.8; Scp1 confirm: 92.9*; Scp-1 MG ctr: -7.9; Scp1 DSF: -23.9

What do the screens show for `CCOc1ccc(N=C2SCCCN2C)cc1`?
STEP block: 1.1; DNMT1 inh: -0.3; LMPTP inh: -1.0; Rpn11 inh: 3.7; Scp-1 inhibitor: 103.4*; SUMO1-SIM PPI: -0.6; Scp1 confirm: 86.2*; Scp-1 MG ctr: -12.6; Scp1 DSF: -13.9

What do the screens show for `N#CC12c3ccccc3C(=O)N1Cc1cnnn1-c1ccccc12` (configuration not stated)?
STEP block: -1.9; DNMT1 inh: 14.2; LMPTP inh: 1.0; Rpn11 inh: 3.6; SUMO1-SIM PPI: 2.7
